Data reported in ChEMBL document CHEMBL3352281, “Canthin-6-one displays antiproliferative activity and causes accumulation of cancer cells in the G2/M phase” (J Nat Prod, 2014).
Calls of active or inactive are those of the source. The calls are words filed in the database; no cut-off is given here.

Legend:
[1] = tested on: Jurkat; assay: Antiproliferative activity against human Jurkat cells assessed as inhibition of cell growth at 40 uM after 4 days; format: functional, cell-based
Procedure, shortened: (§1)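 Cell counting: 40 000 cells/well seeded and grown at 37 °C, 5% CO2 in medium with 10% FCS, 2 mM glutamine and penicillin-streptomycin (Ham's F12 for PC-3, RPMI for Jurkat, DMEM for the others). Compound added from a 50-fold stock in 10% DMSO; controls 0.2% DMSO. Quadruplicate wells trypsinized (Jurkat not) and counted in a Malassez chamber; mean ± SEM, n = 4.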

[2] = tested on: PC-3; assay: Induction of cell cycle arrest in human PC3 cells assessed as accumulation at S phase at 40 uM incubated for 48 hrs by propidium iodide staining based flow cytometry (reference value: 21.6 +/- 0.2%); format: functional
[3] = Toxicity against human NHDF assessed as cell viability at 40 uM incubated for 3 days by MTT assay; format: cell-based; conditions: NHDF cells, read-out: Activity
Procedure, shortened: (§2)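 Normal human dermal fibroblasts kept 3 days in DMEM with 10% FCS at increasing concentrations up to 160 μM, DMSO-matched controls. MTT reduction read at 540 nm as percentage viability (mean ± SEM, n = 3), with microscopic morphology scoring.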

[4] = tested on: PC-3; assay: Induction of apoptosis in human PC3 cells assessed as induction of procaspase-3 cleavage at 40 uM after 48 hrs by Western blot method; format: functional
Procedure, shortened: (§3)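 Western blot: 40 000 cells/well exposed 2−4 days to 40 μM (HeLa 10 and 30 μM) or 0.2% DMSO. Lysed in Laemmli buffer, run on 12.5% SDS-PAGE, moved to nitrocellulose. Probed overnight at 4 °C with rabbit anti-caspase-3 (1/1000), then Alexa-488 secondary. β-Actin loading control; fluorescence read on a laser scanner.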

[5] = tested on: C6; assay: Induction of apoptosis in rat C6 cells assessed as induction of procaspase-3 cleavage at 40 uM after 48 hrs by Western blot method; format: functional, cell-based; procedure, shortened: as §3
[6] = tested on: Jurkat; assay: Antiproliferative activity against human Jurkat cells assessed as inhibition of cell growth at 10 to 60 uM after 4 days; format: functional, cell-based; conditions: 96 h; procedure, shortened: as §1
[7] = tested on: PC-3; assay: Inhibition of DNA synthesis in human PC3 cells assessed as reduction in BrdU incorporation at 40 uM pre-incubated for 30 hrs by Southern blotting method; format: functional
Procedure, shortened: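 PC-3, 10^6 cells per flask, held 30 h at 40 μM or 0.2% DMSO, then 18 h BrdU labeling. Genomic DNA isolated by proteinase K/phenol-chloroform; 400 ng run on agarose, blotted to nitrocellulose, acid-denatured, probed with anti-BrdU and Alexa 647 secondary. Scanned signal normalized to ethidium bromide DNA fluorescence.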

[8] = tested on: HT-29; assay: Induction of apoptosis in human HT-29 cells assessed as induction of procaspase-3 cleavage at 40 uM after 48 hrs by Western blot method; format: functional; procedure, shortened: as §3
[9] = tested on: PC-3; assay: Inhibition of DNA synthesis in human PC3 cells assessed as reduction in post-mitotic nuclei level at 40 uM pre-incubated for 30 hrs by immunofluorescence microscopy (reference value: 85%); format: functional; conditions: PC-3, read-out: INH
[10] = Antiproliferative activity against human PC3 cells assessed as induction of cell death at 40 to 60 uM after 4 days; format: functional, PC-3
Procedure, shortened: (§4)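 Cells seeded at 40 000 per well and grown at 37 °C, 5% CO2 with 10% FCS, 2 mM glutamine and penicillin-streptomycin (Ham's F12 for PC-3, RPMI for Jurkat, DMEM for HT-29, HeLa, C6, NIH-3T3). Compound added from a 50-fold solution in 10% DMSO; controls 0.2% DMSO. Quadruplicate wells trypsinized (Jurkat not) and counted in a Malassez chamber; mean ± SEM, n = 4.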

[11] = tested on: PC-3; assay: Induction of cell cycle arrest in human PC3 cells assessed as accumulation at G1 phase at 40 uM incubated for 48 hrs by propidium iodide staining based flow cytometry (reference value: 57.8 +/- 0.6%); format: functional
[12] = Toxicity against human NHDF assessed as cell viability up to 20 uM incubated for 3 days by MTT assay; format: cell-based; conditions: NHDF cells, read-out: Activity; procedure, shortened: as §2
[13] = Toxicity against human NHDF assessed as cell viability at 160 uM incubated for 3 days by MTT assay; format: cell-based; conditions: NHDF cells, read-out: Activity; procedure, shortened: as §2
[14] = tested on: NIH3T3; assay: Induction of apoptosis in mouse NIH/3T3 cells assessed as induction of procaspase-3 cleavage at 40 uM after 48 hrs by Western blot method; format: functional, cell-based; procedure, shortened: as §3
[15] = tested on: NIH3T3; assay: Antiproliferative activity against mouse NIH/3T3 cells assessed as inhibition of cell growth at 40 uM after 4 days; format: functional, cell-based; procedure, shortened: as §1
[16] = tested on: PC-3; assay: Antiproliferative activity against human PC3 cells assessed as inhibition of cell growth at 40 uM after 4 days; format: functional, cell-based; procedure, shortened: as §1
[17] = tested on: HT-29; assay: Antiproliferative activity against human HT-29 cells assessed as inhibition of cell growth at 40 uM after 4 days; format: functional, cell-based; procedure, shortened: as §1
[18] = tested on: HT-29; assay: Antiproliferative activity against human HT-29 cells assessed as inhibition of cell growth at 10 to 60 uM after 4 days; format: functional, cell-based; conditions: HT-29, 96 h; procedure, shortened: as §1
[19] = Toxicity against human NHDF assessed as cell viability at 80 uM incubated for 3 days by MTT assay; format: cell-based; conditions: NHDF cells, read-out: Activity; procedure, shortened: as §2
[20] = tested on: HeLa; assay: Induction of apoptosis in human HeLa cells assessed as induction of procaspase-3 cleavage at 10 uM after 48 hrs by Western blot method; format: functional; procedure, shortened: as §3
[21] = tested on: C6; assay: Antiproliferative activity against rat C6 cells assessed as inhibition of cell growth at 10 to 60 uM after 4 days; format: functional, cell-based; conditions: C6, 96 h; procedure, shortened: as §1
[22] = tested on: Jurkat; assay: Antiproliferative activity against human Jurkat cells assessed as induction of cell death at 40 to 60 uM after 4 days; format: functional; procedure, shortened: as §4
[23] = tested on: PC-3; assay: Induction of cell cycle arrest in human PC3 cells assessed as accumulation at G2/M phase at 40 uM incubated for 48 hrs by flow propidium iodide staining based flow cytometry (reference value: 20 +/- 0.6%); format: functional
[24] = tested on: C6; assay: Antiproliferative activity against rat C6 cells assessed as inhibition of cell growth at 40 uM after 4 days; format: functional, cell-based; procedure, shortened: as §1
[25] = tested on: PC-3; assay: Induction of apoptosis in human PC3 cells assessed as induction of procaspase-3 cleavage at 40 uM after 96 hrs by Western blot method; format: functional; procedure, shortened: as §3
[26] = Toxicity against human NHDF assessed as reduction in cell viability incubated for 3 days by MTT assay; format: cell-based; conditions: NHDF cells; procedure, shortened: as §2
[27] = tested on: HeLa; assay: Antiproliferative activity against human HeLa cells assessed as inhibition of cell growth at 10 uM after 4 days; format: functional; conditions: 96 h, read-out: GI; procedure, shortened: as §1
[28] = Antiproliferative activity against mouse NIH/3T3 cells assessed as induction of cell death at 40 to 60 uM after 4 days; format: functional, NIH3T3; procedure, shortened: as §4
[29] = tested on: C6; assay: Antiproliferative activity against rat C6 cells assessed as induction of cell death at 40 to 60 uM after 4 days; format: functional; procedure, shortened: as §4
[30] = Antiproliferative activity against mouse NIH/3T3 cells assessed as inhibition of cell growth at 10 to 60 uM after 4 days; format: functional, cell-based; conditions: NIH3T3, 96 h; procedure, shortened: as §1
[31] = tested on: HeLa; assay: Antiproliferative activity against human HeLa cells assessed as inhibition of cell growth at 40 uM after 2 days; format: functional; conditions: 48 h, read-out: GI; procedure, shortened: as §1
[32] = tested on: PC-3; assay: Reduction in mitotic spindles formation in human PC3 cells at 40 uM incubated for 48 hrs by tubulin immunofluorescence assay; format: functional; conditions: PC-3, 48 h
Procedure, shortened: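 Mitotic spindles: PC-3 in chamber slides (10 000/well), 2 days with 40 μM or 0.2% DMSO. Ethanol/glycine fixation, anti-β-tubulin 1/200 for 2 h at 37 °C, then Alexa 488 secondary. Mitotic cells scored by fluorescence microscopy in random fields; at least 6000−10 000 cells counted per group.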

[33] = tested on: HT-29; assay: Antiproliferative activity against human HT-29 cells assessed as induction of cell death at 40 to 60 uM after 4 days; format: functional; procedure, shortened: as §4
[34] = tested on: HeLa; assay: Induction of apoptosis in human HeLa cells assessed as induction of procaspase-3 cleavage at 30 uM after 48 hrs by Western blot method; format: functional; procedure, shortened: as §3
[35] = tested on: HeLa; assay: Antiproliferative activity against human HeLa cells assessed as inhibition of cell growth at 10 to 60 uM after 4 days; format: functional, cell-based; conditions: 96 h; procedure, shortened: as §1
[36] = tested on: Jurkat; assay: Induction of apoptosis in human Jurkat cells assessed as induction of procaspase-3 cleavage at 40 uM after 48 hrs by Western blot method; format: functional, cell-based; procedure, shortened: as §3
[37] = Antiproliferative activity against human PC3 cells assessed as inhibition of cell growth at 10 to 60 uM after 4 days; format: functional, cell-based; conditions: PC-3, 96 h; procedure, shortened: as §1

Question: Which “growth inhibition (GI)” value [1] does the source give for `O=c1ccc2nccc3c4ccccc4n1c23` [CANTHIN-6-ONE] here?
Answer: The value was “Active”.

Question: And the Activity [2]?
Answer: The Activity was 13.3%.

Question: What about the viability at 72 h, 40 µM [3] of the same compound?
Answer: The viability at 72 h, 40 µM was 80%.

Question: And the “fold change (FC)” value [4]?
Answer: The value was 2.

Question: And the Activity [5]?
Answer: The Activity was “inactive”.

Question: What about the EC50 [6] of the same compound?
Answer: Its EC50 is 15 µM.

Question: What about the inhibition at 40 µM [7] of the same compound?
Answer: The inhibition at 40 µM was 80%.

Question: And the “fold change (FC)” value [8]?
Answer: Its value is 2.

Question: What about the inhibition at 40 µM [9] of the same compound?
Answer: The inhibition at 40 µM was 60%.

Question: And the Activity [10]?
Answer: The Activity was “<=30%”.

Question: And the Activity [11]?
Answer: Its Activity is 38.1%.

Question: What about the viability at 72 h [12] of the same compound?
Answer: The viability at 72 h was 80%.

Question: And the viability at 72 h, 160 µM [13]?
Answer: The viability at 72 h, 160 µM was 33%.

Question: What about the Activity [14] of the same compound?
Answer: Its Activity is “inactive”.

Question: What about the “growth inhibition (GI)” value [15] of the same compound?
Answer: The value was “Active”.

Question: What about the “growth inhibition (GI)” value [16] of the same compound?
Answer: The value was “Active”.

Question: What about the “growth inhibition (GI)” value [17] of the same compound?
Answer: Its value is “Active”.

Question: What about the EC50 [18] of the same compound?
Answer: Its EC50 is 15 µM.

Question: What about the viability at 72 h, 80 µM [19] of the same compound?
Answer: The viability at 72 h, 80 µM was 64%.

Question: And the “fold change (FC)” value [20]?
Answer: The value was 1.5.

Question: And the EC50 [21]?
Answer: The EC50 was 15 µM.

Question: And the Activity [22]?
Answer: The Activity was “<=30%”.

Question: What about the Activity [23] of the same compound?
Answer: Its Activity is 47.8%.

Question: What about the “growth inhibition (GI)” value [24] of the same compound?
Answer: Its value is “Active”.

Question: And the “fold change (FC)” value [25]?
Answer: The value was 7.

Question: What about the EC50 at 3 days [26] of the same compound?
Answer: The EC50 at 3 days was 115 µM.

Question: What about the inhibition of growth at 10 µM [27] of the same compound?
Answer: The inhibition of growth at 10 µM was 100%.

Question: What about the Activity [28] of the same compound?
Answer: Its Activity is “<=30%”.

Question: And the Activity [29]?
Answer: Its Activity is “<=30%”.

Question: What about the EC50 [30] of the same compound?
Answer: The EC50 was 15 µM.

Question: And the inhibition of growth at 40 µM [31]?
Answer: The inhibition of growth at 40 µM was over 90%.

Question: And the inhibition at 40 µM [32]?
Answer: Its inhibition at 40 µM is 80%.

Question: And the Activity [33]?
Answer: The Activity was “<=30%”.

Question: And the “fold change (FC)” value [34]?
Answer: Its value is 3.5.

Question: What about the EC50 [35] of the same compound?
Answer: The EC50 was 5 µM.

Question: And the Activity [36]?
Answer: The Activity was “inactive”.

Question: What about the EC50 [37] of the same compound?
Answer: The EC50 was 15 µM.
